Usually Ki stands for the equilibrium dissociation constant of an inhibitor or competing ligand from its target. By solubility is commonly meant the concentration that dissolves in the medium under given conditions.

Molecules are shown by their SMILES.

28 compounds from ChEMBL document CHEMBL3351269, “Phenylimidazoles as potent and selective inhibitors of coagulation factor XIa with in vivo antithrombotic activity” (J Med Chem, 2014) can be followed below.

The target of one data set is Coagulation factor XI (Homo sapiens, UniProt P03951). Nature of the data set: Inhibition of human coagulation factor 11a using p-nitroaniline as substrate assessed as substrate hydrolysis by spectrophotometrically. Put shortly:
(§1)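 Purified human enzymes; reaction started by adding enzyme to substrate with or without inhibitor, excess substrate and inhibitor over enzyme, 1% DMSO, room temperature, 10–120 min. pNA read at 405 nm. FXIa, FXIIa and chymotrypsin in HEPES pH 7.4 with NaCl, KCl and PEG; FXa and kallikrein in phosphate pH 7.5; FVIIa in HEPES with CaCl2. IC50 from duplicates over 8–11 concentrations, converted to Ki assuming competitive inhibition.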

A further data set has as its target T1, Coagulation factor VII (Homo sapiens, UniProt P08709).
T1 sequence (P08709 whole entry): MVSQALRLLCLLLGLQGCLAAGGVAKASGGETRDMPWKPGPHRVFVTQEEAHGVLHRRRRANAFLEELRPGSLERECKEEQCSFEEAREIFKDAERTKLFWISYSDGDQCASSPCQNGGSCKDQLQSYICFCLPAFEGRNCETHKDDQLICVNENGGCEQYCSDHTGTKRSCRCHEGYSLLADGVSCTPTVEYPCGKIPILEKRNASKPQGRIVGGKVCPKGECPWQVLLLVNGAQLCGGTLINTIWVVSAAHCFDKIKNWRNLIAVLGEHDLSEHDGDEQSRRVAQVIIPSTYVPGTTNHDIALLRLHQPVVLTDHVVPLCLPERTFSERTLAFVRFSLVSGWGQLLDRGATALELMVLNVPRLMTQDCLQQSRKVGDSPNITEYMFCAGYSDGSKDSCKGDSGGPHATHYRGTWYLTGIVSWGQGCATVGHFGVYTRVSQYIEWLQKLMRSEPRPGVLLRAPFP
Kind of data set: Inhibition of human coagulation factor 7a using H-(D)-Ile-Pro-Arg-pNA as substrate by spectrophotometric analysis. In outline: as §1

The target in a further data set is Coagulation factor X (Homo sapiens, UniProt P00742). Nature of the data set: Inhibition of human coagulation factor 10a using N-benzoyl-Ile-Glu-(OH, OMe)-Gly-Arg-pNA as substrate by spectrophotometric analysis. In outline:
as §1

The next data set has as its target Plasma kallikrein (Homo sapiens, UniProt P03952). Kind of data set: Inhibition of human plasma kallikrein using H-D-Pro-Phe-Arg-pNA as substrate. In outline:
as §1

The nature of data set [1]: Anticoagulant activity in healthy human plasma assessed as concentration required to 2 fold prolong clotting time by aPTT assay. The format is functional. Put shortly: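 Citrated human plasma from healthy volunteers (one-tenth volume 0.11 M buffered citrate; spun 2000g, 10 min, kept on ice). Inhibitor from 10 mM DMSO stock, diluted in plasma, up to seven concentrations. aPTT with Alexin: plasma warmed 1 min at 37 °C, reagent added, CaCl2 2 min later. Duplicates, as ratio to baseline. EC2x by linear interpolation, as total plasma concentration.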

Data set [2] in a line: Solubility of the compound in 100 mM phosphate buffer at pH 7.4. The format is physicochemical. Put shortly:
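Solubility of the amorphous bis-HCl salt in 100 mM phosphate buffer, pH 7.4.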

Another data set concerns Oryctolagus cuniculus. Kind of data set: Antithrombotic activity in iv dosed New Zealand male rabbit AV-shunt thrombosis model assessed as inhibition of thrombus formation infused at 1 mg/kg/hr. The following applies: read-out: ID50 (the source's name). Format: functional.

Plasma kallikrein, sequence (P03952 20-390 limits assumed): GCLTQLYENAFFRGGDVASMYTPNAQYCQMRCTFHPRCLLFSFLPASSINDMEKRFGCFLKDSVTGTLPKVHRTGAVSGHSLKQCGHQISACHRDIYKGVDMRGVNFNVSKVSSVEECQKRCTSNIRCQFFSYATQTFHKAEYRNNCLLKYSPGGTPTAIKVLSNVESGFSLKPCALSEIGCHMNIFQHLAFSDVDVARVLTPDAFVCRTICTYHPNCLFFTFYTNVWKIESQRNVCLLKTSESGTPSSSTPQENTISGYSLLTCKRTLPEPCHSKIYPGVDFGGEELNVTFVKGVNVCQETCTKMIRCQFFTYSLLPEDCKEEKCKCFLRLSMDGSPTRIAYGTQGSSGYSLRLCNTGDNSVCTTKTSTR
Plasma kallikrein, sequence (P03952 391-638 limits assumed): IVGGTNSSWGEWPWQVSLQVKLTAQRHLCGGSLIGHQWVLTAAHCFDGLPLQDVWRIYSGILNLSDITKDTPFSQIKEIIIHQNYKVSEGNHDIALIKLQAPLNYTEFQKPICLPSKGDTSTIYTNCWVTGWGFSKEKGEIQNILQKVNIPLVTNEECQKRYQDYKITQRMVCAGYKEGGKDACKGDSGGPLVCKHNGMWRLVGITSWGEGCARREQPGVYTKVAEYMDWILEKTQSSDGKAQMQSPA
Coagulation factor X, sequence (P00742 41-179 limits assumed): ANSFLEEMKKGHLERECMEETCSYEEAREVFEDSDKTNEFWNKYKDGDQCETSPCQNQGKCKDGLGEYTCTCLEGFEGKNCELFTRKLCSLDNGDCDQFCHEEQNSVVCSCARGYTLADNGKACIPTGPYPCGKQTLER
Coagulation factor X, sequence (P00742 235-488 limits assumed): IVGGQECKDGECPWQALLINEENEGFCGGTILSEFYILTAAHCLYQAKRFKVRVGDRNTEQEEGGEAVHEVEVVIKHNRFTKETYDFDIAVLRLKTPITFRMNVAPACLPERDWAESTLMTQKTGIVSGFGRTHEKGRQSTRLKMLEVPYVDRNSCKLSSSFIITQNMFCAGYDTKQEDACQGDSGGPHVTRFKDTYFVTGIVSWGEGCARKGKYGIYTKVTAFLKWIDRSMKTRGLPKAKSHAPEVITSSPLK
Coagulation factor XI, sequence (P03951 19-387 limits assumed): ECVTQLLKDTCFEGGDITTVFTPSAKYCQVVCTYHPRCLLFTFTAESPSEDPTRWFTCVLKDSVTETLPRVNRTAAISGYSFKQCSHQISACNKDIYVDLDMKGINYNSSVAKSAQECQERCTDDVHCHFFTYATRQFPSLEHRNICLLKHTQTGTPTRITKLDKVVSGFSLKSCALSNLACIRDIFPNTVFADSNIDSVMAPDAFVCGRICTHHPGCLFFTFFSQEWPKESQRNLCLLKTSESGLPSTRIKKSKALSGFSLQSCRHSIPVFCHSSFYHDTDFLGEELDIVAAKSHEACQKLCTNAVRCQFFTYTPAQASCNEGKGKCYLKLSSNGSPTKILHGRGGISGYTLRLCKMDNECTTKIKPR
Coagulation factor XI, sequence (P03951 388-625 limits assumed): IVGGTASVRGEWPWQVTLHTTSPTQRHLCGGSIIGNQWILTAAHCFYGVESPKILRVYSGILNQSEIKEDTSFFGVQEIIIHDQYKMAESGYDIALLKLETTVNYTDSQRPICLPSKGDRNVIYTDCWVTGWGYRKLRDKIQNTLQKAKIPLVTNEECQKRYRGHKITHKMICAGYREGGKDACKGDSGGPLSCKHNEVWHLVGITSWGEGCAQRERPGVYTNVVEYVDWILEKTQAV

On to `CC(C)CC(=O)Nc1cc(-c2ccc(C(N)=O)cc2C(=O)O)cc([C@@H]2C[C@](C)(c3ccccc3)c3cc(C(=N)N)ccc3N2)c1`, for which the Ki stood at 0.2 nM at Coagulation factor XI, 630 nM on Coagulation factor VII, 340 nM at Coagulation factor X and 2 nM at Plasma kallikrein. Moreover, the 2aPTT in data set [1] amounted to 2 µM.
Turning to `NC[C@H]1CC[C@H](C(=O)N[C@@H](Cc2ccccc2)c2nc(-c3ccc(S(N)(=O)=O)cc3)c[nH]2)CC1`, the inhibition constant (Ki) on Coagulation factor XI is 1340 nM; at Coagulation factor VII, above 10900 nM; at Coagulation factor X, above 8180 nM; at Plasma kallikrein it was 5540 nM.
On to `NC[C@H]1CC[C@H](C(=O)N[C@@H](Cc2ccccc2)c2nc(-c3ccccc3)c[nH]2)CC1.O=C(O)C(F)(F)F`, for which the Ki was 120 nM on Coagulation factor XI, above 10900 nM at Coagulation factor VII, above 8180 nM on Coagulation factor X and 330 nM at Plasma kallikrein. In data set [1], the 2aPTT is above 40 µM.
As to `N#Cc1ccc(-c2c[nH]c([C@H](Cc3ccccc3)NC(=O)[C@H]3CC[C@H](CN)CC3)n2)cc1`, the Ki on Coagulation factor XI was 230 nM; at Coagulation factor VII, above 10900 nM; on Coagulation factor X it was above 8180 nM; at Plasma kallikrein, 940 nM.
Consider `COC(=O)c1ccc(-c2c[nH]c([C@H](Cc3ccccc3)NC(=O)[C@H]3CC[C@H](CN)CC3)n2)cc1`, for which the Ki on Coagulation factor XI was 800 nM; at Coagulation factor VII it was above 10900 nM; on Coagulation factor X, above 8180 nM; at Plasma kallikrein, 1920 nM.
For `CCOC(=O)Cc1ccc(-c2c[nH]c([C@H](Cc3ccccc3)NC(=O)[C@H]3CC[C@H](CN)CC3)n2)cc1`, in that order: 495 nM, above 10900 nM, above 8180 nM and 1360 nM.
The like results for `N#Cc1cccc(-c2c[nH]c([C@H](Cc3ccccc3)NC(=O)[C@H]3CC[C@H](CN)CC3)n2)c1` were, in that order, 1120 nM, above 10900 nM, above 8180 nM and 1170 nM.
Take `CCOC(=O)Cc1cccc(-c2c[nH]c([C@H](Cc3ccccc3)NC(=O)[C@H]3CC[C@H](CN)CC3)n2)c1`: the inhibition constant Ki on Coagulation factor XI is 630 nM; on Coagulation factor VII, above 10900 nM; on Coagulation factor X, above 8180 nM; at Plasma kallikrein it was 1470 nM.
With `NC[C@H]1CC[C@H](C(=O)N[C@@H](Cc2ccccc2)c2nc(-c3ccc(C(N)=O)cc3)c[nH]2)CC1.O=C(O)C(F)(F)F`, the Ki was 30 nM at Coagulation factor XI, above 10900 nM on Coagulation factor VII, above 9000 nM on Coagulation factor X and 60 nM at Plasma kallikrein. Also, the 2aPTT in data set [1] was above 40 µM.
Turning to `CNC(=O)c1ccc(-c2c[nH]c([C@H](Cc3ccccc3)NC(=O)[C@H]3CC[C@H](CN)CC3)n2)cc1`, the Ki at Coagulation factor XI is 350 nM; on Coagulation factor VII, above 10900 nM; on Coagulation factor X it was above 8180 nM; at Plasma kallikrein it was 220 nM.
For `CN(C)C(=O)c1ccc(-c2c[nH]c([C@H](Cc3ccccc3)NC(=O)[C@H]3CC[C@H](CN)CC3)n2)cc1`, in that order: 2860 nM, above 10900 nM, above 8180 nM and 5270 nM.
The like results for `NC[C@H]1CC[C@H](C(=O)N[C@@H](Cc2ccccc2)c2nc(-c3ccc(CC(=O)O)cc3)c[nH]2)CC1` were, in that order, 150 nM, above 10900 nM, above 8180 nM and 765 nM.
For `NC[C@H]1CC[C@H](C(=O)N[C@@H](Cc2ccccc2)c2nc(-c3cccc(C(N)=O)c3)c[nH]2)CC1`, in that order: 1100 nM, above 10900 nM, above 8180 nM and 910 nM.
Take `NC[C@H]1CC[C@H](C(=O)N[C@@H](Cc2ccccc2)c2nc(-c3cccc(CC(=O)O)c3)c[nH]2)CC1`: the Ki on Coagulation factor XI was 275 nM; on Coagulation factor VII, above 10900 nM; on Coagulation factor X, above 8180 nM; on Plasma kallikrein it was 920 nM.
The like results for `NC[C@H]1CC[C@H](C(=O)N[C@@H](Cc2ccccc2)c2nc(-c3cccc(CC(N)=O)c3)c[nH]2)CC1` were, in that order, 545 nM, above 10900 nM, above 8180 nM and 1900 nM.
Take `NC[C@H]1CC[C@H](C(=O)N[C@@H](Cc2ccccc2)c2nc(-c3ccc(C(N)=O)cc3)c(Br)[nH]2)CC1.O=C(O)C(F)(F)F`: the Ki at Coagulation factor XI was 9 nM; on Coagulation factor VII, above 10900 nM; at Coagulation factor X, above 8180 nM; at Plasma kallikrein, 45 nM. The 2aPTT in data set [1] worked out at 10 µM.
As to `NC[C@H]1CC[C@H](C(=O)N[C@@H](Cc2ccccc2)c2nc(-c3ccc(C(N)=O)cc3)c(Cl)[nH]2)CC1.O=C(O)C(F)(F)F`, the Ki on Coagulation factor XI was 4 nM; at Coagulation factor VII it was above 10900 nM; at Coagulation factor X, above 9000 nM; at Plasma kallikrein, 20 nM. The 2aPTT in data set [1] turned out to be 6 µM.
For `NC[C@H]1CC[C@H](C(=O)N[C@@H](Cc2ccccc2)c2nc(-c3ccc(C(N)=O)cc3)c(F)[nH]2)CC1.O=C(O)C(F)(F)F`, in that order: 3 nM, above 13400 nM, 1370 nM, 8 nM and 2 µM.
Regarding `NC[C@H]1CC[C@H](C(=O)N[C@@H](Cc2ccccc2)c2nc(-c3ccc4c(N)n[nH]c4c3)c[nH]2)CC1.O=C(O)C(F)(F)F`, the inhibition constant Ki on Coagulation factor XI was 3 nM; on Coagulation factor VII it was above 10900 nM; at Coagulation factor X it was above 8180 nM; at Plasma kallikrein, 50 nM. The 2aPTT in data set [1] stood at 2 µM.
The like results for `NC[C@H]1CC[C@H](C(=O)N[C@@H](Cc2ccccc2)c2nc(-c3ccc4c(N)n[nH]c4c3)c(F)[nH]2)CC1.O=C(O)C(F)(F)F` were, in that order, 0.3 nM, 6200 nM, above 8180 nM, 2 nM and 0.5 µM.
Regarding `NC[C@H]1CC[C@H](C(=O)N[C@@H](Cc2ccccc2)c2ncc(-c3ccccc3)o2)CC1`, the Ki is 1440 nM on Coagulation factor XI and 3440 nM on Plasma kallikrein.
For `NC[C@H]1CC[C@H](C(=O)N[C@@H](Cc2ccccc2)c2nc(-c3ccccc3)n[nH]2)CC1`, in that order: 980 nM and 2220 nM.
The like results for `NC[C@H]1CC[C@H](C(=O)N[C@@H](Cc2ccccc2)c2cc(-c3ccccc3)n[nH]2)CC1` were, in that order, 6940 nM and 5020 nM.
For `NC[C@H]1CC[C@H](C(=O)N[C@@H](Cc2ccccc2)c2nn(-c3ccccc3)c(=O)[nH]2)CC1`, in that order: 3070 nM and 4820 nM.
With `NC[C@H]1CC[C@H](C(=O)N[C@@H](Cc2ccccc2)c2c[nH]c(-c3ccccc3)n2)CC1`, the Ki was determined as 1640 nM at Coagulation factor XI and 4500 nM on Plasma kallikrein.
Consider `Cl.NC[C@H]1CC[C@H](C(=O)N[C@@H](Cc2ccccc2)c2nc(-c3ccc4c(N)n[nH]c4c3)c(Cl)[nH]2)CC1`, for which, in data set [2], the solubility was 946 µg/mL. Moreover, the ED50 with Oryctolagus cuniculus came to 0.6 mg/kg.
Turning to `NC[C@H]1CC[C@H](C(=O)N[C@@H](Cc2ccccc2)c2nc(-c3ccc(C(=O)O)cc3)c[nH]2)CC1` (mixture of isomers), the Ki on Coagulation factor XI is 590 nM; at Coagulation factor VII it was above 10900 nM; on Coagulation factor X, above 8180 nM; at Plasma kallikrein, 3820 nM.
`NC[C@H]1CC[C@H](C(=O)N[C@@H](Cc2ccccc2)c2nc(-c3ccc(CC(N)=O)cc3)c[nH]2)CC1` (mixture of isomers): the Ki is 400 nM on Coagulation factor XI, above 10900 nM at Coagulation factor VII, above 8180 nM on Coagulation factor X and 1310 nM at Plasma kallikrein.
